# High-throughput results as filed in PubChem BioAssay.
# tolC growth inh: E. coli tolC mutant growth inhibition; E. coli BW25113 tolC mutant growth, OD615; growth inhibition, % at 10 µM (by protocol); 2.2% of 65,000 active; AID 573;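 active means growth inhibition at or above a cutoff equal to the mean over every tested compound plus 3 SD, cut at about 60% in these data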;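 further: growth measured after 20 h incubation at 37 °C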
#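 Test system: tolC-deleted E. coli BW25113 | Medium: LB with kanamycin 50 µg/mL | Compound dosing: Single concentration, 10 µM final per compound | Schedule: 37 °C, 20 h exposure | Measured by: OD at 615 nm | Evaluation: Percent growth inhibition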
# PostGolgi yeast: growth inhibition of a yeast mutant, post-Golgi transport screen; post-Golgi transport phenotypic cell assay; 0.9% of 98,000 active; inhibition, % at 10 µM;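 further: yeast cells grown in 1536-well plates; yeast grown about 18 h at 30C before absorbance read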
# PostGolgi ctrl: growth of the yeast control strain, post-Golgi counter-screen | efflux-deficient yeast background strain, growth absorbance A615, 16 h | inhibition, % at 10 µM | 5% of 98,000 active
# Calb biofilm kill: kills Candida albicans biofilms; 0.14% of 85,000 active; C. albicans biofilm + clotrimazole, Alamar Blue; inhibition, % at 6 µM;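 active means inhibition above 20%; inactive means inhibition below 20%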;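 further: preformed 24 hr biofilms exposed to compound for 48 hr; 0% = biofilm without compound and 100% = blank killed by clotrimazole plus chlorhexidine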
# Pyk2 oligo antag: Pyk2 (human) oligomerization antagonism | Q14289 | Q293 cells, Pyk2 FERM NanoBiT luminescence; active compounds read low | z-score (the deposit names both 25 µM and 10 µM) | 0.83% of 99,000 active;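 active means Z-score of -3 or lower, scaled per plate to the spread of control and sample wells; inactive means z-score above -3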;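 further: negative z-score means lost luminescence so less FERM oligomerization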
# Target sequence (Q14289 whole entry, looked up): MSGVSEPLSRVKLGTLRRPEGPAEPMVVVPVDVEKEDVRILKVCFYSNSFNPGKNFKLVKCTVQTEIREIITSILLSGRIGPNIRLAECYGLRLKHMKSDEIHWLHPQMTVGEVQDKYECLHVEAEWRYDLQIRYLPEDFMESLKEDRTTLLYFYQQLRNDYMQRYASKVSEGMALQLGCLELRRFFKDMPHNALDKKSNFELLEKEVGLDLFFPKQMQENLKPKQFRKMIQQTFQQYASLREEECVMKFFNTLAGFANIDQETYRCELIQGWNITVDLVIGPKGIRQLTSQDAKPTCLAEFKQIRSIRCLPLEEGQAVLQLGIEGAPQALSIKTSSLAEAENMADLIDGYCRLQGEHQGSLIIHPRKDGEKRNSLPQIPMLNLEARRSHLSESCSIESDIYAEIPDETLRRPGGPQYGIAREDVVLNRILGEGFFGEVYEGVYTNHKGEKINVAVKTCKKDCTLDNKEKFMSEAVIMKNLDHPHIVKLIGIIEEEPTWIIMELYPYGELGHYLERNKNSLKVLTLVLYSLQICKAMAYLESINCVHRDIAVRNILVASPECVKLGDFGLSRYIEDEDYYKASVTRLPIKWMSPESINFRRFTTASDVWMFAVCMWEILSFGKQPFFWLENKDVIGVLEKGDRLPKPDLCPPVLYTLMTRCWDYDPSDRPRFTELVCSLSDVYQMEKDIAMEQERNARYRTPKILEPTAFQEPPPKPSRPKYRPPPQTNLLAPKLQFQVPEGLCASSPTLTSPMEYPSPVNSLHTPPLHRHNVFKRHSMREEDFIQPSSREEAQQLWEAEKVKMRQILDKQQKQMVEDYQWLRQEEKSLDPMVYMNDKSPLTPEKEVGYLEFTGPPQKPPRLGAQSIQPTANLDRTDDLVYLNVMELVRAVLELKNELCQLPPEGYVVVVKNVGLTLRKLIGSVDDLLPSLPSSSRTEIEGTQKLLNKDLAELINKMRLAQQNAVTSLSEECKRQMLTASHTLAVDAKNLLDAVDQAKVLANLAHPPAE
# E coli WT exp: blocks growth of wild type E. coli BW25113 | OD600 absorbance | growth inhibition, % at 100 µM | 0.15% of 98,000 active | AID 710;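 active means growth inhibition above about 50% at one test dose, limit read from the data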;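 further: growth measured after 20 h incubation at 37 °C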
# * = called active by the depositor; x = no result shown. In the library only some 6.5% were active in any assay of this set; here they are far more common. Unless noted, no stated cut-off is given here; in the data, active means inhibition above about 30%; inactive means the rest.
SMILES,tolC growth inh,PostGolgi yeast,PostGolgi ctrl,Calb biofilm kill,Pyk2 oligo antag,E coli WT exp
NC(N)=N/N=C/c1ccc(OCc2ccccc2)cc1,x,3,8,x,0.86,99*
O=C(Cc1cccs1)N(Cc1ccco1)C1(C(=O)NC2CCCCC2)CCCCC1,x,-16,25,x,-4.2*,1
Cc1cc(C(=O)N2CCN(C/C=C/c3ccccc3)CC2)cs1,16,-2,-9,4,0.01,17
N#Cc1nc(Cc2cccc3ccccc23)oc1N1CCCCC1,51,-3,36*,2,-1,-24
COC(=O)c1cc2sc(Cl)cc2n1CC(=O)N1CCCc2ccccc21,25,-8,36*,9,-0.61,-17
O=C1CC(C(=O)N2CCOCC2)C2(CCCCC2)O1 (stereo not drawn),x,-4,7,5,1.7,6
CC(=C/c1ccccc1)/C=N/n1c(-c2ccco2)n[nH]c1=S,x,9,33*,x,0.03,1
O=C(C1CCN(C2CC(=O)N(Cc3ccccc3)C2=O)CC1)N1CCCCCC1 (stereo not drawn),-5,32*,3,1,0.73,5
O=C(Nc1nc(-c2cccs2)cs1)c1ccc(Cl)s1,96*,32*,21,-1,x,-18
CCOC(=O)C1=C(C)NC(=O)NC1c1cccc(OC)c1OCc1ccccc1Cl (stereo not drawn),x,8,4,-2,-0.97,-10
CC(C)n1c(C(=O)OCC(=O)NCc2ccc3c(c2)OCO3)cc2sccc21,58,0,37*,3,-1.4,-21
c1ccc(CCNc2ncnc3scc(C4COc5ccccc5O4)c23)cc1 (stereo not drawn),x,2,43*,1,-2.1,-18
O=S(=O)(c1ccc2c(c1)OCCO2)N1CCC(c2nc3ccccc3[nH]2)CC1,x,4,7,6,-1.9,-2
COc1cnc(-c2ccccn2)nc1Sc1ccc(Cl)cc1,x,3,35*,x,-0.22,1
O=S(=O)(CCc1nc2ccccc2o1)c1ccc2ccccc2c1,x,0,23,1,1.5,5
O=C(NCc1ccc2c(c1)OCO2)c1ccncc1,-10,-11,3,6,1.1,-2
CCOc1cc(C2/C(=C(\O)c3cc(C)ccc3C)C(=O)C(=O)N2CCN(C)C)ccc1O (stereo not drawn),-12,-4,15,5,0.19,-1
O=C(NS(=O)(=O)c1ccc2c(c1)OCCO2)c1ccccc1,4,-3,27,1,-1,2
Cc1cc(NC(c2cccnc2)c2c(C)[nH]c3ccccc23)no1 (stereo not drawn),7,-9,-1,27*,-0.71,-1
COc1ccc(S(=O)(=O)N2CCOCC2)cc1NC(=O)c1cccc2c(=O)c(C)c(-c3ccccc3)oc12,x,x,x,x,-0.86,x
COC(=O)c1c(NC(=O)c2ccoc2C)sc2c1CCC2,0,8,8,5,0.69,-12
CC(=O)Nc1nc(-c2cccs2)cs1,1,6,1,0,0.35,9
Cc1ccc2nc(C3CCN(S(=O)(=O)c4ccc5ccccc5c4)CC3)[nH]c2c1,x,6,14,6,-0.87,4
COc1ccc(Cn2c(=O)sc3ccccc32)cc1,61*,1,6,8,-1.9,4
O=C(CSc1nnc2scc(-c3ccccc3)n12)Nc1nsc(-c2ccccc2)n1,62*,7,11,4,-2.3,-9
SMILES,tolC growth inh,PostGolgi yeast,PostGolgi ctrl,Calb biofilm kill,Pyk2 oligo antag,E coli WT exp
Cc1cnc(NC(=O)CSc2nnc(-c3cccs3)n2C)s1,9,-8,-10,12,-0.41,1
O=C(NCC(c1cccnc1)N1CCN(c2ccc(F)cc2)CC1)OCc1ccccc1 (stereo not drawn),11,59*,25,-4,-3,7
Cn1nc(-c2ccc(Cl)cc2)nc2c(=O)n(C)c(=O)nc1-2,x,106*,107*,12,x,20
CCOc1cc(C)c(C(C)C)cc1S(=O)(=O)N1CC(C)OC(C)C1 (stereo not drawn),68*,-5,18,3,-1.8,2
O=C(O)CCCCCCCCCC(=O)c1cccs1,x,-1,3,9,0.51,-1
COc1ccc(/C=C/C(=O)Nc2sc3c(c2C(=O)NCc2cccnc2)CCCC3)cc1,x,19,52*,x,-1.4,-4
CCOC(=O)c1cnc(-n2nc(C)cc2C)nc1NCc1ccccc1,100*,4,46*,3,-0.9,3
CCCc1cc(-c2[nH]ncc2-c2ccc3c(c2)OCCCO3)c(O)cc1OC,x,15,40*,0,x,13
CCCN(Cc1cc2ccc(C)cc2[nH]c1=O)C(=O)c1cccnc1,-8,7,9,3,-0.29,2
COc1cccc(-n2nc(C(=O)N3CC(C)CC(C)C3)c3ccccc3c2=O)c1 (stereo not drawn),x,-3,13,7,-0.49,7
COc1ccc2cc3cc(C(=O)NCCN4CCN(c5ccccc5F)CC4)oc3nc2c1,52,1,81*,3,-3.1*,-4
CCCS(=O)(=O)c1nnnn1-c1cccc(OC)c1,40,55*,29,8,-2.3,15
CCOC(=O)c1c(C)oc2ccc(NS(=O)(=O)c3ccc4c5c(cccc35)C(=O)N4)cc12,68*,7,9,2,-2.6,0
CCOC(=O)C1CCCN(C(=O)CN2CCN(Cc3ccc(Cl)cc3)C2=O)C1 (stereo not drawn),9,-2,28,2,x,1
COc1ccc2nc(N3CCCCC3)c(C#N)cc2c1,4,0,27,4,-0.81,-1
CC(=O)Nc1ccccc1-c1nnc(SCc2ccccc2Cl)[nH]c1=O,x,2,10,0,-2.5,5
CC(C)/C=C1\CCCCC1N(C)C(=O)NC(C)C (stereo not drawn),1,22,1,9,-0.5,-3
O=C(CSc1ncn[nH]1)c1ccc2c(c1)OCO2,-2,-5,0,2,0.52,8
O=C1c2ccccc2-c2onc3ccc(NCc4ccco4)c1c23,5,-5,34*,1,-1.9,-9
CC(C)(C)c1cc(C(=O)NCc2ccccc2)ccn1,x,-8,1,2,0.73,1
COc1ccc2[nH]c3c(=O)n(CCCCC(=O)N4CCCC4)c(=S)[nH]c3c2c1,100*,4,-12,-3,-0.47,1
COc1ccc(-c2nsc3c(SCC(=O)Nc4cc(C)ccc4C)ncnc23)cc1,x,-1,0,x,x,-10
CCSC1=C(C#N)C2(CCCCC2)C(C#N)=C(N)N1,14,-4,3,10,-0.88,10
S=c1[nH]nc(C2CCCCC2)n1/N=C/c1cccs1,x,2,22,x,0.03,-4
CCCn1c(=O)c2ccccc2n2c(SCc3c(C(=O)OCC)oc4ccccc34)nnc12,18,22,51*,x,0.65,-3
CN(C)/C=N/C(=S)Nc1ccc(Br)cc1F,x,1,15,5,0.92,10
CCOC(=O)C1C(=O)C=C(c2ccc([N+](=O)[O-])cc2)CC1c1ccccc1 (stereo not drawn),x,23,38*,x,-0.99,-5
CCCc1cc(=O)oc2cc(C)cc(O)c12,x,-10,19,6,-2.3,22
